What was measured:
[1] = target: T1, 5-hydroxytryptamine receptor 6 (Homo sapiens, UniProt P50406); assay: Antagonist activity at human recombinant 5HT6 receptor expressed in HEK293 cells assessed as inhibition of serotonin-induced cAMP production; assay type: functional, cell-based
How it was run: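 HEK293 cells stably expressing recombinant human 5-HT6R, stimulated with serotonin. cAMP from adenylyl cyclase measured by LANCE. Compounds screened at 5 and 10 μM. IC50 determined for compounds giving more than 50% inhibition of cAMP synthesis at 5 μM.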

[2] = target: T1, 5-hydroxytryptamine receptor 6; assay: Binding affinity to human recombinant 5HT6 receptor expressed in HEK293 cells by radioligand displacement assay; assay type: cell-based
How it was run: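 Competitive radioligand binding at the 5-HT6 receptor, run by MDS Pharma Services as part of a serotonin receptor panel. IC50 and Ki values derived.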

[3] = target: T2, 5-hydroxytryptamine receptor 1A (Homo sapiens) (UniProt P08908); assay: Binding affinity to 5HT1A receptor at 1 uM by radioligand displacement assay
T2 sequence (whole entry): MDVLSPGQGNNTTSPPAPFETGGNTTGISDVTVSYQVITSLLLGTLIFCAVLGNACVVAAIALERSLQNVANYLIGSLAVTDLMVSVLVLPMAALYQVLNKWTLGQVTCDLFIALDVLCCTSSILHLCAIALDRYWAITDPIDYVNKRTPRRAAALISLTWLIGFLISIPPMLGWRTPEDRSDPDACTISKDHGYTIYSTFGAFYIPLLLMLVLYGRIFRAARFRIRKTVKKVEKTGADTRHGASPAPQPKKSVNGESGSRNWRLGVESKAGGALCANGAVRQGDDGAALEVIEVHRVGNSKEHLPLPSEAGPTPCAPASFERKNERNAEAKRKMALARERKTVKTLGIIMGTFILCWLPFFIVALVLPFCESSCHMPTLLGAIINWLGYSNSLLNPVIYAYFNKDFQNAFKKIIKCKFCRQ
How it was run: (§1)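 Competitive radioligand binding run by MDS Pharma Services on a serotonin receptor panel. Test compound at 1 µM. Read-out is % displacement of radioligand from each receptor complex.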

[4] = target: 5-hydroxytryptamine receptor 1B (Homo sapiens) (UniProt P28222); assay: Binding affinity to 5HT1B receptor at 1 uM by radioligand displacement assay; how it was run: as §1
[5] = target: 5-hydroxytryptamine receptor 2A (Homo sapiens) (UniProt P28223); assay: Binding affinity to 5HT2A receptor at 1 uM by radioligand displacement assay; how it was run: as §1
[6] = target: 5-hydroxytryptamine receptor 2B (Homo sapiens) (UniProt P41595); assay: Binding affinity to 5HT2B receptor at 1 uM by radioligand displacement assay; how it was run: as §1
[7] = target: T3, 5-hydroxytryptamine receptor 2C (Homo sapiens) (UniProt P28335); assay: Binding affinity to 5HT2C receptor at 1 uM by radioligand displacement assay; how it was run: as §1
T3 sequence (whole entry): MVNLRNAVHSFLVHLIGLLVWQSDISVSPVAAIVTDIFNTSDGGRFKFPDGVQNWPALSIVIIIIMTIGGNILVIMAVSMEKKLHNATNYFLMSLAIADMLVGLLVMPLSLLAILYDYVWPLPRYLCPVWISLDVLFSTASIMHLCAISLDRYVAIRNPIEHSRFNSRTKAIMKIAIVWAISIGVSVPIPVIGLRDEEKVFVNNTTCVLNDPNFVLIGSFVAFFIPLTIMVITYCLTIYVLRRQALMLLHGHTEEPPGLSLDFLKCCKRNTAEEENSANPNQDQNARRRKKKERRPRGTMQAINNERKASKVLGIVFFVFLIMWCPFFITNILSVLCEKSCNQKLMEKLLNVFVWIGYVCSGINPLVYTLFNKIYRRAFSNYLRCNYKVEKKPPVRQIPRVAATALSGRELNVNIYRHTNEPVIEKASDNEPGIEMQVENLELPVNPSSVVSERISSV

[8] = target: T4, 5-hydroxytryptamine receptor 3A (Homo sapiens) (UniProt P46098); assay: Binding affinity to 5HT3 receptor at 1 uM by radioligand displacement assay; how it was run: as §1
T4 sequence (whole entry): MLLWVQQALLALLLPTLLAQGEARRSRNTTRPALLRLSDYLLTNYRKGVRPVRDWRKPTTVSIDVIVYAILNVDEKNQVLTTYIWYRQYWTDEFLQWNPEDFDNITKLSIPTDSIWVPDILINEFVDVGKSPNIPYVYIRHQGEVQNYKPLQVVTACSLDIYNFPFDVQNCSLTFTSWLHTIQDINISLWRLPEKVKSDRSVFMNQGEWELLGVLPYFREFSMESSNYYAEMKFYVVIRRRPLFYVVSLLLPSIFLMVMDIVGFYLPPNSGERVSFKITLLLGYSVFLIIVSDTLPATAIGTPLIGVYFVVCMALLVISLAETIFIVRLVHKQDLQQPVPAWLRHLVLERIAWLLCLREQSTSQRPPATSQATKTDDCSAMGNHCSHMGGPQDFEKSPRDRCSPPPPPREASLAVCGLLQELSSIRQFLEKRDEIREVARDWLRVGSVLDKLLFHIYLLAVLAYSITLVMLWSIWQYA

[9] = target: 5-hydroxytryptamine receptor 4 (Homo sapiens) (UniProt Q13639); assay: Binding affinity to 5HT4 receptor at 1 uM by radioligand displacement assay; how it was run: as §1
[10] = target: 5-hydroxytryptamine receptor 7 (Homo sapiens) (UniProt P34969); assay: Binding affinity to 5HT7 receptor at 1 uM by radioligand displacement assay; how it was run: as §1
[11] = target: T5, hERG (KCNH2) (Homo sapiens, UniProt Q12809); assay: Inhibition of human ERG at 15 uM by patch clamp assay
How it was run: (§2)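 hERG potassium channel inhibition measured by patch clamp, performed by MDS Pharma Services. Read-out is % inhibition at a single test concentration.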

[12] = target: T1, 5-hydroxytryptamine receptor 6; assay: Binding affinity to human recombinant 5HT6 receptor expressed in HEK293 cells at 1 uM by radioligand displacement assay; assay type: cell-based; how it was run: as §1
[13] = target: T5, hERG (KCNH2); assay: Inhibition of human ERG at 30 uM by patch clamp assay; how it was run: as §2

T1 sequence (P50406 whole entry): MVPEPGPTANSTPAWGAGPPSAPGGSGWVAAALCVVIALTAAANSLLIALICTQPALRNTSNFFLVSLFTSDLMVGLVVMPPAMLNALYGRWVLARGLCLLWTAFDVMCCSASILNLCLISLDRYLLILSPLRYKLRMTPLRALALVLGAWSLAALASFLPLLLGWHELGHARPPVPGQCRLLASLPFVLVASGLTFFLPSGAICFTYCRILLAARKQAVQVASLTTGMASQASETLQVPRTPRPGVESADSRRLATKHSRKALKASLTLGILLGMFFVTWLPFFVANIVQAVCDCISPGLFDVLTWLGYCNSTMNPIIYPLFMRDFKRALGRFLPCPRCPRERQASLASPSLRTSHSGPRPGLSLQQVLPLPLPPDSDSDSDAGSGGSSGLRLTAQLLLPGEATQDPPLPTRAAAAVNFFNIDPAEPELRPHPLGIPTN
Chain of 5-hydroxytryptamine receptor 4 (Homo sapiens) (Q13639 whole entry): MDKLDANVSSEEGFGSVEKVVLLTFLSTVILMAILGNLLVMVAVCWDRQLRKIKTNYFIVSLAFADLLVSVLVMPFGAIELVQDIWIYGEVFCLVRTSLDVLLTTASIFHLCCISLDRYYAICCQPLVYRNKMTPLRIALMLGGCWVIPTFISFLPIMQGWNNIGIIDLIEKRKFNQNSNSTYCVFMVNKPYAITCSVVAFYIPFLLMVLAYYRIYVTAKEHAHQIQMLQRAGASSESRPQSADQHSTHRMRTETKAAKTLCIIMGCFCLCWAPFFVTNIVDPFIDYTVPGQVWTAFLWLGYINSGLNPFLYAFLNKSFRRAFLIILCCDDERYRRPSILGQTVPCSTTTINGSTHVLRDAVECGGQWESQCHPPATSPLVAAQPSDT
Chain of 5-hydroxytryptamine receptor 2A (Homo sapiens) (P28223 whole entry): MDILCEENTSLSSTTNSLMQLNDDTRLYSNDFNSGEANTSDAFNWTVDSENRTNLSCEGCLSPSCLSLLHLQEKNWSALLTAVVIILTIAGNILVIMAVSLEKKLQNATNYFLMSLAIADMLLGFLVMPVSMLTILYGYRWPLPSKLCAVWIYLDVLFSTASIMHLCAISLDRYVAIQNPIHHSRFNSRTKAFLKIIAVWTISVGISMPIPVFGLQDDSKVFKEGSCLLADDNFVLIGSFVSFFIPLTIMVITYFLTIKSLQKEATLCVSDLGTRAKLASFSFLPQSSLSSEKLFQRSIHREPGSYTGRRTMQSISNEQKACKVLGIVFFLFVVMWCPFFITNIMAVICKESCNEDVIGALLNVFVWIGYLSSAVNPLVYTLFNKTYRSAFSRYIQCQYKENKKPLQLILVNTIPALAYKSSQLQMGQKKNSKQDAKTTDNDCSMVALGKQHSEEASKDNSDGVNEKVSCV
Chain of 5-hydroxytryptamine receptor 1B (Homo sapiens) (P28222 whole entry): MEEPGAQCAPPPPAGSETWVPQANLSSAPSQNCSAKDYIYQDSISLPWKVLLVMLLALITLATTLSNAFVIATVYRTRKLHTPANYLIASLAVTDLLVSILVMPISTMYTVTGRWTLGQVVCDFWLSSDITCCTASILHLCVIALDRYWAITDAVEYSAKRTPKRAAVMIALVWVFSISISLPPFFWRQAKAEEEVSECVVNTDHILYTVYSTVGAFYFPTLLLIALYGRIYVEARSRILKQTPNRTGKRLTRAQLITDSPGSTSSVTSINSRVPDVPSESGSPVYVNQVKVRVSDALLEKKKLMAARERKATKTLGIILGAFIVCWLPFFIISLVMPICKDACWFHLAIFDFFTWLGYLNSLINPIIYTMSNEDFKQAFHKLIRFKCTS
Chain of 5-hydroxytryptamine receptor 7 (Homo sapiens) (P34969 whole entry): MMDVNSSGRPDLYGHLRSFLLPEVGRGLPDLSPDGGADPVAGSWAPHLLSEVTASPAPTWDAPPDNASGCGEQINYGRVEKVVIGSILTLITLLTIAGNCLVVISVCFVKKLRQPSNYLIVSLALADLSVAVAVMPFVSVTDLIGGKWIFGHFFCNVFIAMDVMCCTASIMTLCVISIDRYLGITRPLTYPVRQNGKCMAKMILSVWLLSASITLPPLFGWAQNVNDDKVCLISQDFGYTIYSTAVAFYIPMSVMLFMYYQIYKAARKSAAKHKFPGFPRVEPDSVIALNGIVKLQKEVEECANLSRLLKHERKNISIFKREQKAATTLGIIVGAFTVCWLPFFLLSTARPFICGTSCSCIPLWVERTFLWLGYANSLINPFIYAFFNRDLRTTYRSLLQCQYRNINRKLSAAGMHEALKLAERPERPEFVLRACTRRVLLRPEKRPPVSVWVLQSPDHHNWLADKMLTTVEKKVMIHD
Chain of 5-hydroxytryptamine receptor 2B (Homo sapiens) (P41595 whole entry): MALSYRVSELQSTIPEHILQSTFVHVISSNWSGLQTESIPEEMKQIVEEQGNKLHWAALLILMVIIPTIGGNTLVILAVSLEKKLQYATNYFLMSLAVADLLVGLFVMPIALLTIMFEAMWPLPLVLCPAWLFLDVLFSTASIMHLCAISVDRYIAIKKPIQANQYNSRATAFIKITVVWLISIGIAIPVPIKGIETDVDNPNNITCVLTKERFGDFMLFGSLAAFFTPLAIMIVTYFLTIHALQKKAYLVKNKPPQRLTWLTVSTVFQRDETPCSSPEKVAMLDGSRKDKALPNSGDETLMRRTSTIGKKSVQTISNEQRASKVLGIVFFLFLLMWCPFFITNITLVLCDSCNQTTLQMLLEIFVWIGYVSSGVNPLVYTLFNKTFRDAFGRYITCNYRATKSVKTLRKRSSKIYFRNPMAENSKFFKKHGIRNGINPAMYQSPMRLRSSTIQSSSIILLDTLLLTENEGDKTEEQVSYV
T5 sequence (Q12809 whole entry): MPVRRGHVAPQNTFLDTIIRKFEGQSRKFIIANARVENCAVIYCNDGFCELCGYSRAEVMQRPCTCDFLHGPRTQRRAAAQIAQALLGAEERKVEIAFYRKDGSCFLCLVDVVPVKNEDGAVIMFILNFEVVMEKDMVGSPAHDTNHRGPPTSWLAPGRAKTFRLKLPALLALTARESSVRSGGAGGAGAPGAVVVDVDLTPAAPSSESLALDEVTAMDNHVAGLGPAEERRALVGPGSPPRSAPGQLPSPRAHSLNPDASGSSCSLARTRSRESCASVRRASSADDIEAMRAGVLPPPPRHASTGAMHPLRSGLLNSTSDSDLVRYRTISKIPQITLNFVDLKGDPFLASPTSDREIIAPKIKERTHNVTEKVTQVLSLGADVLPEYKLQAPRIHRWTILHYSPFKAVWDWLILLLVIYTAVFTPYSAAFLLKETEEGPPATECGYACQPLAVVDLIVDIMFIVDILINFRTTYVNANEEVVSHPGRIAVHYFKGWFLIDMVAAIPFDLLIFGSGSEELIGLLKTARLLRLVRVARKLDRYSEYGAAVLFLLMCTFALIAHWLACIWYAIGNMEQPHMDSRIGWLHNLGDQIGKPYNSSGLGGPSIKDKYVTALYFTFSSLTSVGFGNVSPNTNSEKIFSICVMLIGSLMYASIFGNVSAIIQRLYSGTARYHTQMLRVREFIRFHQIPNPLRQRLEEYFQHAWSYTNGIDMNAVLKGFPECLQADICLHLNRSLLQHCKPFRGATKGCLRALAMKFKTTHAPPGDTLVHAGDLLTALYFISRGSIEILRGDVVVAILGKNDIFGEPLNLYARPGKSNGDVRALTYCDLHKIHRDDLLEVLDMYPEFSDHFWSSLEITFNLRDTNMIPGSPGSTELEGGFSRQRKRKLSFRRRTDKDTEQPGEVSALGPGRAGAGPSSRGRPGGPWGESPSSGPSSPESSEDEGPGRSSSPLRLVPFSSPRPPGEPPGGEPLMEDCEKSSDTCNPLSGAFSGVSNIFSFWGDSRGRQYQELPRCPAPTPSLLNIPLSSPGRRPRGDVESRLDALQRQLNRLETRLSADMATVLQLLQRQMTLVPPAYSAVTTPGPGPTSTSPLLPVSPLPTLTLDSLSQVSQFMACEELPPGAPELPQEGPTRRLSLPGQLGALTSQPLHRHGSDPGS

IC50 [1] [nM] | IC50 [2] [nM] | Ki [2] [nM] | Activity [3] [%] | Activity [4] [%] | Activity [5] [%] | Activity [6] [%] | Activity [7] [%] | Activity [8] [%] | Activity [9] [%] | Activity [10] [%] | Activity [12] [%] | SMILES | inhibition at 15 µM [11] [%] | inhibition at 30 µM [13] [%]
170 | 5 | 2.3 | 2 | 1 | 15 | 12 | 2 | -7 | 33 | -2 | 103 | CN(Cc1ccccc1)c1nc2c(S(=O)(=O)c3ccccc3)nnn2c2ccsc12 | 20 | 
920 | 7.5 | 3.5 | 9 | 3 | 50 | 46 | 15 | -3 | 41 | 6 | 106 | CN(Cc1ccccc1)c1nc2c(S(=O)(=O)c3cccc(Cl)c3)nnn2c2ccsc12 |  | 20

From ChEMBL document CHEMBL1177669, “Synthesis and biological study of 3-(phenylsulfonyl)thieno[2,3-e][1,2,3]triazolo[1,5-a]pyrimidines as potent and selective serotonin 5-HT6 receptor antagonists” (Bioorg Med Chem, 2010)
